Columns and labels:
[1] = molecular target: T1, Leukotriene B4 receptor 1 (Homo sapiens, UniProt Q15722); assay: Inhibition of specific binding of LTB4 ( 0.1 nM) to receptors on intact human neutrophils
In short: (§1)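 Intact human neutrophils from heparinized venous blood of normal volunteers, isolated by Ficoll-Hypaque centrifugation, dextran 70 sedimentation and hypotonic lysis (≥90% neutrophils, ≥90% viable). Cells at 2 × 10⁷/mL in Ca/Mg-free Hanks' with 0.1% ovalbumin, [³H]LTB₄ final 0.1 nM, compound in DMSO (final 1.9%). Incubation 10 min at 4 °C, harvest, scintillation counting. Nonspecific binding from 10 000-fold excess unlabeled LTB₄. Triplicate tubes.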

[2] = molecular target: T1, Leukotriene B4 receptor 1; assay: Relative potency against LTB4 receptor was determined
Homo sapiens [3] = organism: Homo sapiens; assay: Inhibition of luminol-dependent chemiluminescence induced by stimulating the neutrophil cells with FMLP (N-formyl-L-methionyl-L-leucyl-l-phenylalanine); type: functional, cell-based
In short: (§2)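 Luminol-dependent chemiluminescence of human neutrophils (1 × 10⁷/mL) in Ca/Mg-free Dulbecco's PBS, pH 7.4, with cytochalasin B, stirred at 900 rpm and 37 °C in an aggregometer. Antagonist was added at 2 min, then Ca²⁺/Mg²⁺. After 1 min, luminol and agonist (LTB₄ or FMLP, 30 nM) were added and the maximum response recorded. Cells from five individuals.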

Homo sapiens [4] = organism: Homo sapiens; assay: Inhibition of LTB-4 induced chemotaxis of human neutrophils; type: functional
Homo sapiens [5] = organism: Homo sapiens; assay: Inhibition of luminol-dependent chemiluminescence induced by stimulating the neutrophil cells with LTB4.; type: functional, cell-based; in short: as §2
Homo sapiens [6] = organism: Homo sapiens; assay: The antagonist activity measured as blockade of the FMLP reaction in neutrophils; type: functional; in short: as §2
Homo sapiens [7] = organism: Homo sapiens; assay: LTB4-induced chemotaxis of the human neutrophils; type: functional
Homo sapiens [8] = organism: Homo sapiens; assay: The activity of suppression of the FMLP-mediated response; type: functional; in short: as §2
[9] = molecular target: T1, Leukotriene B4 receptor 1; assay: Inhibition constant against binding of [3H]LTB4 to human neutrophils; in short: as §1
[10] = molecular target: T1, Leukotriene B4 receptor 1; assay: Inhibition of binding of [3H]LTB4 to receptor […]
In short: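 Intact human neutrophils isolated from heparinized blood of normal volunteers (Ficoll-Hypaque, dextran sedimentation, hypotonic lysis) were suspended at 2 × 10⁷ cells/mL in Ca/Mg-free HBSS with 0.1% ovalbumin. Tubes held 0.1 nM final [³H]LTB₄ and compound in DMSO (1.9% final), ran 10 min at 4 °C, then were harvested for scintillation counting. Triplicate tubes; nonspecific binding set with 10 000-fold unlabeled LTB₄.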

T1 sequence (Q15722 whole entry): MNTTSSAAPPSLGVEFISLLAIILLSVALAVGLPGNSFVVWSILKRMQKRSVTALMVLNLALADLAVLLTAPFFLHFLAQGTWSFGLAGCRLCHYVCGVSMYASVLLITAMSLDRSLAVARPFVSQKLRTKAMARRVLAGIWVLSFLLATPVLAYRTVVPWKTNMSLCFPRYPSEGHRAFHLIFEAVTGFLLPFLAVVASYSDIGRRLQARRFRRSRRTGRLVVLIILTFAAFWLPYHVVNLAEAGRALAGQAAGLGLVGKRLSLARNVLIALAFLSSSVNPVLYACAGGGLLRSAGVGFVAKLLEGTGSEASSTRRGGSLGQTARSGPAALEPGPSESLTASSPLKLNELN

Row | SMILES | IC50 [1] [nM] | Relative potency [2] | further results
1 | CCCCCCCCCCOc1cc2oc3c(C(=O)O)cccc3c(=O)c2cc1CCC(=O)O | 1770 | 1.2 | 
2 | CCCCCCCCCCOc1ccc2c(=O)c3cc(C(=O)O)ccc3oc2c1CCC(=O)O | 43 | 49 | IC50 (Homo sapiens [3]): 734 nM; IC50 (Homo sapiens [4]): 7900 nM; IC50 (Homo sapiens [5]): 342 nM; IC50 (Homo sapiens [6]): 1210 nM
3 | COc1ccc(/C=C/CCCCOc2ccc3c(=O)c4cc(C(=O)O)ccc4oc3c2CCC(=O)O)cc1 | 6.2 | 338 | IC50 (Homo sapiens [7]): 899 nM; IC50 (Homo sapiens [3]): 1600 nM; IC50 (Homo sapiens [8]): 2170 nM; Ki [9]: 5.9 nM; IC50 (Homo sapiens [5]): 55 nM
4 | COc1ccc(/C=C/CCCCOc2ccc(C(=O)c3cccc(C(=O)O)c3)cc2CCC(=O)O)cc1 |  |  | IC50 [10]: 1.9 nM
5 | CCCCCCCCCCOc1cc2oc3ccc(C(=O)O)cc3c(=O)c2cc1CCC(=O)O | 832 | 2.5 | 
6 | CCCCCCCCCCOc1ccc(C(=O)c2cccc(C(=O)O)c2)cc1CCC(=O)O | 210 | 10 | 
7 | CCCCCCCCCCOc1ccc2c(=O)c3cccc(C(=O)O)c3oc2c1CCC(=O)O | 2100 | 1 | 
